Measurements from ChEMBL document CHEMBL1133563, “Development of new hydroxamate matrix metalloproteinase inhibitors derived from functionalized 4-aminoprolines” (J Med Chem, 2000).

How the values were obtained:
Stromelysin-1 [1] = biological target: T1, Stromelysin-1 (Homo sapiens, UniProt P08254); experiment: In vitro inhibitory activity against matrix metalloprotease -3 (stromelysin)
Collagenase 3 [2] = biological target: T2, Collagenase 3 (Homo sapiens, UniProt P45452)
[3] = biological target: 72 kDa type IV collagenase (Homo sapiens, UniProt P08253); experiment: In vitro inhibitory activity against matrix metalloprotease -2 (gelatinase-A)
Matrilysin = biological target: T3, Matrilysin (Homo sapiens, UniProt P09237); experiment: In vitro inhibitory activity against matrix metalloprotease-7 (matrilysin, MMP-7)
T3 sequence (P09237 whole entry): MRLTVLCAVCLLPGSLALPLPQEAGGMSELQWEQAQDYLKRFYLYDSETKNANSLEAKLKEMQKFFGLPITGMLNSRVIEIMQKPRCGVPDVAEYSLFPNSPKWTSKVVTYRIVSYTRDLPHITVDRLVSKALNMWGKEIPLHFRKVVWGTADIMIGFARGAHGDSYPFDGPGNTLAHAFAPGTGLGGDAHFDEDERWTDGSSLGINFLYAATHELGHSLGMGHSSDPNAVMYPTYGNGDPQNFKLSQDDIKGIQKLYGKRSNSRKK
Outline: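 Human recombinant truncated enzymes, final MMP-1 8 nM, MMP-3 16 nM, MMP-7 2 nM. Quenched-fluorescence assay with Mca-Pro-Leu-Gly-Leu-Dpa-Ala-Arg-NH₂ (4 µM) in 50 mM Tris pH 7.5, 0.2 M NaCl, 5 mM CaCl₂, 0.02% Brij-35 at 25 °C. Fluorescence (ex 328/em 393 nm) read kinetically for 30 min.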

Interstitial collagenase = biological target: T4, Interstitial collagenase (Homo sapiens, UniProt P03956); experiment: In vitro inhibitory activity against matrix metalloprotease -1 (collagenase-1)
T4 sequence (P03956 whole entry): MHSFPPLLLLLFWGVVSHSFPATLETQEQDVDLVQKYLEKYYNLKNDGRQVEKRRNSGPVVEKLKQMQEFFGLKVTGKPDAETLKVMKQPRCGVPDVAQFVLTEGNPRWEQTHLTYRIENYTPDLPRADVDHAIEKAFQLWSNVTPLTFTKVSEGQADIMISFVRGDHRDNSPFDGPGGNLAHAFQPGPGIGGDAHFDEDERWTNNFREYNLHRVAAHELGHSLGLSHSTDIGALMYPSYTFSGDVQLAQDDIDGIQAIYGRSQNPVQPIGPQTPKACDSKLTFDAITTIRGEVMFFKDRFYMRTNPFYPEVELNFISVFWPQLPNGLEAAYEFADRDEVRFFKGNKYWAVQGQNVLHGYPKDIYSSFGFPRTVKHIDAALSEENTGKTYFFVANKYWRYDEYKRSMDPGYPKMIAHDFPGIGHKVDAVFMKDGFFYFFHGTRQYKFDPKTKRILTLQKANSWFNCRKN

Collagenase 3 [4] = biological target: T2, Collagenase 3; experiment: In vitro inhibitory activity against human recombinant matrix metalloprotease-13 (collagenase-3)
Rattus norvegicus = organism: Rattus norvegicus; experiment: Time over 100 ng/ml in fasted rats; details: in vivo
Collagenase 3 [5] = biological target: T2, Collagenase 3; remark: listed apart in the source
Stromelysin-1 [6] = biological target: T1, Stromelysin-1; experiment: Inhibition of matrix metalloprotease-3 (stromelysin)
Outline: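 Human recombinant truncated MMP-3 (E. coli-expressed), 16 nM final, with fluorogenic substrate Mca-Pro-Leu-Gly-Leu-Dpa-Ala-Arg-NH₂ at 4 µM, 25 °C, in 50 mM Tris pH 7.5, 0.2 M NaCl, 5 mM CaCl₂, 0.02% Brij-35.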

[7] = Pharmacokinetic half time was determined intravenously in rats.; assay type: ADME, organism-based; details: rat, in vivo, iv
Outline: (§1)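 Single-compound study in male Sprague-Dawley rats, dosed intravenously and orally in a parallel-group design. Parameters were derived from mean plasma concentration-time profiles.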

[8] = Mean (%CV) PK parameters for CL(mL/min/kg).; assay type: ADME, organism-based; details: rat, in vivo; outline: as §1
[9] = Compound demonstarted an oral bioavailability of […]% with the half-life time as given in rats.; assay type: ADME, organism-based; details: rat, in vivo
[10] = Mean (%CV) PK parameters for Vdss(mL/kg).; assay type: ADME, organism-based; details: rat, in vivo; read-out: Vdss; outline: as §1
[11] = Oral bioavailability measured by the ratio of […] area under concentration.; assay type: ADME, organism-based; details: rat, in vivo; outline: as §1

72 kDa type IV collagenase, sequence (P08253 whole entry): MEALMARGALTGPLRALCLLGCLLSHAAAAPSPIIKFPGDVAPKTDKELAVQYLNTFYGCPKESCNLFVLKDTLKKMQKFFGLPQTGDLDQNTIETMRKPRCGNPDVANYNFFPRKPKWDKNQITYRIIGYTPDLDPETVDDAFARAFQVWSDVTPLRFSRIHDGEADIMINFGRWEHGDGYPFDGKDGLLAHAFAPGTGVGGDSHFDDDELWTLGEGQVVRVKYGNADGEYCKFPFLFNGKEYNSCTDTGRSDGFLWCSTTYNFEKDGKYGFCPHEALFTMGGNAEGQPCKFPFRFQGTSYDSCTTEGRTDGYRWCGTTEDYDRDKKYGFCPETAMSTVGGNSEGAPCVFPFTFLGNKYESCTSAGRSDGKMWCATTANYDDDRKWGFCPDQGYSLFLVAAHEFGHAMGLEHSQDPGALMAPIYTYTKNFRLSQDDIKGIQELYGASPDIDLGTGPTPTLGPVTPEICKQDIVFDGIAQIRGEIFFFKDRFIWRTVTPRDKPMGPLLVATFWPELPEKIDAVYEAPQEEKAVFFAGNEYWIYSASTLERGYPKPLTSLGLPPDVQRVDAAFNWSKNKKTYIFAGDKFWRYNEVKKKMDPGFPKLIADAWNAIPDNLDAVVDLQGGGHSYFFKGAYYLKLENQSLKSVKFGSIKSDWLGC
T1 sequence (P08254 whole entry): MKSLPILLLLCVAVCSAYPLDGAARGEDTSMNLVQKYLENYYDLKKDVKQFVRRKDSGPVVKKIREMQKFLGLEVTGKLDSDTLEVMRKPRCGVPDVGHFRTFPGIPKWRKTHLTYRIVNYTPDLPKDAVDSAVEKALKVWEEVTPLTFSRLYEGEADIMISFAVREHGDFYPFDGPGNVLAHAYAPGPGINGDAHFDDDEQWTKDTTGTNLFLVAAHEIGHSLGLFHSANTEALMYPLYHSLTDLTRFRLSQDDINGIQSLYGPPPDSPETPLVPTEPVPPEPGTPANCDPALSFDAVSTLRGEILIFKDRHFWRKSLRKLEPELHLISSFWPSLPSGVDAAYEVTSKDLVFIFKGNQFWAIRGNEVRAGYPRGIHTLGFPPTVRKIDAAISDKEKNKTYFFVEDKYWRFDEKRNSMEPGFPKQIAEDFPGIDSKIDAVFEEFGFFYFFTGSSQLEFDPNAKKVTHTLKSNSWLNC

Row | Structure (SMILES) | IC50 (Stromelysin-1 [1]) [nM] | IC50 [3] [nM] | IC50 (Matrilysin) [nM] | IC50 (Interstitial collagenase) [nM] | IC50 (Collagenase 3 [4]) [nM] | other results
1 | CCCCOc1ccc(S(=O)(=O)N2C[C@@H](N3CCS(=O)(=O)CC3)C[C@@H]2C(=O)NO)cc1 | 12 | 7 | 3400 | > 1000 | – | IC50 (Collagenase 3 [2]): 0.9 nM
2 | COc1ccc(S(=O)(=O)N2C[C@@H](N3CCCCC3)C[C@@H]2C(=O)NO)cc1 | 48 | 6 | 7400 | – | 1 | –
3 | COc1ccc(S(=O)(=O)N2C[C@@H](NS(C)(=O)=O)C[C@@H]2C(=O)NO)cc1 | 42 | 2 | 2700 | 260 | 2 | –
4 | COc1ccc(S(=O)(=O)N2C[C@@H](N3CCOCC3)C[C@@H]2C(=O)NO)cc1 | 14 | 6 | – | 220 | – | –
5 | CCCCOc1ccc(S(=O)(=O)N2C[C@@H](N3C(=O)NC(SC)C3=O)C[C@@H]2C(=O)NO)cc1 (stereo partly drawn) | 42 | 49 | 850 | 750 | < 0.5 | –
6 | CCCOc1ccc(S(=O)(=O)N2C[C@@H](N3CCOCC3)C[C@@H]2C(=O)NO)cc1 | 7 | – | 16500 | 490 | 1 | Time over 100ng/ml (Rattus norvegicus): 4.5 h
7 | CCCCOc1ccc(S(=O)(=O)N2C[C@@H](N3C(=O)CN(CCC)C3=O)C[C@@H]2C(=O)NO)cc1 | 10 | 0.4 | 1200 | 570 | 0.3 | –
8 | CCCOc1ccc(S(=O)(=O)N2C[C@@H](N3CCCC3)C[C@@H]2C(=O)NO)cc1 | 8 | < 1 | 8700 | 310 | 1 | –
9 | COCCOc1ccc(S(=O)(=O)N2C[C@@H](N3C(=O)CN(C)C3=O)C[C@@H]2C(=O)NO)cc1 | 26 | 1 | 9100 | 1800 | – | IC50 (Collagenase 3 [2]): 4.4 nM; Time over 100ng/ml (Rattus norvegicus): 0 h
10 | CCCN1CC(=O)N([C@H]2C[C@H](C(=O)NO)N(S(=O)(=O)c3ccc(OCCOC)cc3)C2)C1=O | 30 | 2 | 11000 | 2500 | 2 | –
11 | CCCN([C@H]1C[C@H](C(=O)NO)N(S(=O)(=O)c2ccc(OC)cc2)C1)S(C)(=O)=O | 10 | 0.8 | 920 | 33 | 0.8 | –
12 | CCCCOc1ccc(S(=O)(=O)N2C[C@@H](NC(=O)[C@@H](O)CC(C)C)C[C@@H]2C(=O)NO)cc1 | 10 | – | 2400 | 440 | 0.9 | –
13 | CCCN(C(=O)[C@H](C)O)[C@H]1C[C@H](C(=O)NO)N(S(=O)(=O)c2ccc(OC)cc2)C1 | 2 | 0.7 | 8500 | 87 | 1 | –
14 | COc1ccc(S(=O)(=O)N2C[C@@H](N)C[C@@H]2C(=O)NO)cc1 | 23 | 6 | 4300 | 250 | 5 | –
15 | CC(C)COc1ccc(S(=O)(=O)N2C[C@@H](N3C(=O)CN(C)C3=O)C[C@@H]2C(=O)NO)cc1 | 3 | – | 2300 | 300 | 2.8 | –
16 | COc1ccc(S(=O)(=O)N[C@H]2C[C@H](C(=O)NO)N(S(=O)(=O)c3ccc(OC)cc3)C2)cc1 | 36 | 3 | 3000 | 350 | 2 | –
17 | C=CCN1CC(=O)N([C@H]2C[C@H](C(=O)NO)N(S(=O)(=O)c3ccc(OCCC)cc3)C2)C1=O | 11 | 0.8 | 2600 | 350 | 0.4 | –
18 | CCCN(C(=O)[C@@H](O)CCc1ccccc1)[C@H]1C[C@H](C(=O)NO)N(S(=O)(=O)c2ccc(OC)cc2)C1 | 12 | 0.6 | – | 260 | – | IC50 (Collagenase 3 [5]): 0.5 nM

Row | Structure (SMILES) | IC50 (Stromelysin-1 [1]) [nM] | IC50 [3] [nM] | IC50 (Matrilysin) [nM] | IC50 (Interstitial collagenase) [nM] | IC50 (Collagenase 3 [4]) [nM] | other results
19 | COc1ccc(S(=O)(=O)N2C[C@@H](N(Cc3cccnc3)S(C)(=O)=O)C[C@@H]2C(=O)NO)cc1 | 6 | 2 | 2700 | 74 | 1 | Time over 100ng/ml (Rattus norvegicus): 0 h
20 | CCCOc1ccc(S(=O)(=O)N2C[C@@H](N3CCCS3(=O)=O)C[C@@H]2C(=O)NO)cc1 | 8 | – | 840 | 100 | < 0.4 | –
21 | COc1ccc(S(=O)(=O)N2C[C@@H](NC(=O)[C@H](C)OCc3ccccc3)C[C@@H]2C(=O)NO)cc1 | 7 | 0.3 | – | 140 | – | –
22 | CCCCOc1ccc(S(=O)(=O)N2C[C@@H](NC(=O)COC)C[C@@H]2C(=O)NO)cc1 | 14 | – | 4900 | 1200 | 0.7 | –
23 | CCCCOc1ccc(S(=O)(=O)N2C[C@@H](N3C(=O)CN(C)C3=O)C[C@@H]2C(=O)NO)cc1 | – | – | 1600 | – | – | Time over 100ng/ml (Rattus norvegicus): 0 h; IC50 (Stromelysin-1 [6]): 2 nM
24 | COc1ccc(S(=O)(=O)N2C[C@@H](N(Cc3cccnc3)C(=O)C(C)C)C[C@@H]2C(=O)NO)cc1 | 10 | 2.2 | – | 270 | 17 | –
25 | CCCCOc1ccc(S(=O)(=O)N2C[C@@H](NC(=O)[C@@H](O)C(C)C)C[C@@H]2C(=O)NO)cc1 | 8 | – | 1700 | 270 | 0.8 | –
26 | CN1CC(=O)N([C@H]2C[C@H](C(=O)NO)N(S(=O)(=O)c3ccc(Oc4ccccc4)cc3)C2)C1=O | 6 | – | 310 | 21 | < 0.4 | –
27 | COc1ccc(S(=O)(=O)N2C[C@@H](NC(=O)[C@H](Cc3ccccc3)OCc3ccccc3)C[C@@H]2C(=O)NO)cc1 | 10 | 0.2 | – | 240 | 2 | –
28 | COc1ccc(S(=O)(=O)N2C[C@@H](N3CCCS3(=O)=O)C[C@@H]2C(=O)NO)cc1 | 13 | – | 1400 | 42 | 0.4 | –
29 | CCCCCc1ccc(S(=O)(=O)N2C[C@@H](N3CCCCC3)C[C@@H]2C(=O)NO)cc1 | 12 | – | 9800 | 2000 | 0.9 | –
30 | CCCCOc1ccc(S(=O)(=O)N2C[C@@H](N3CCOCC3)C[C@@H]2C(=O)NO)cc1 | 5 | 4 | 5400 | 920 | – | half-life [7]: 24 min; IC50 (Collagenase 3 [2]): 0.6 nM; Time over 100ng/ml (Rattus norvegicus): 3.5 h; clearance [8]: 30 mL/min/kg; half-life [9]: 102 min; Vd [10]: 0.408 L/kg; bioavailability [11]: 6%
31 | COc1ccc(S(=O)(=O)N2C[C@@H](N3CCS(=O)(=O)CC3)C[C@@H]2C(=O)NO)cc1 | 23 | – | 7100 | 300 | 1 | –
32 | C=CCN1CC(=O)N([C@H]2C[C@H](C(=O)NO)N(S(=O)(=O)c3ccc(OCCOC)cc3)C2)C1=O | 46 | 2 | 11000 | 2900 | 2 | –
33 | CCCCOc1ccc(S(=O)(=O)N2C[C@@H](NS(C)(=O)=O)C[C@@H]2C(=O)NO)cc1 | – | 0.8 | 3900 | 1300 | 0.7 | –
34 | CCCCOc1ccc(S(=O)(=O)N2C[C@@H](N3C(=O)NC(C)(C)C3=O)C[C@@H]2C(=O)NO)cc1 | 3 | 2 | 450 | 780 | – | IC50 (Collagenase 3 [2]): < 0.5 nM
35 | C=CCN1CC(=O)N([C@H]2C[C@H](C(=O)NO)N(S(=O)(=O)c3ccc(OCCCC)cc3)C2)C1=O | 7 | – | 1000 | 480 | 0.4 | Time over 100ng/ml (Rattus norvegicus): 4 h
